Laboratory results as given in ChEMBL document CHEMBL2331353, “Synthesis and biological evaluation of some novel resveratrol amide derivatives as potential anti-tumor agents” (Eur J Med Chem, 2013).
The source made the active and inactive calls. No cut-off for these calls is given here.

Legend:
[1] = molecular target: Prostaglandin G/H synthase 1 (Homo sapiens, UniProt P23219); experiment: Inhibition of COX-1 (unknown origin) by chemiluminescence assay
[2] = tested on: B16-F10; experiment: Antitumor activity against mouse B16F10 cells assessed as inhibition of cell proliferation after 48 hrs by MTT assay; type: functional, cell-based; details: B16-F10, 48 h
Method in brief: (§1)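 Cells grown to log phase in RPMI 1640 with 10% FBS, seeded at 2×10^4 cells/mL and preincubated 24 h at 37 °C, 5% CO2. Compounds at preset concentrations added (6 wells), celecoxib as positive reference, 48 h exposure. MTT (2.5 mg/mL in PBS) for 4 h, then SDS/isobutanol/HCl extraction overnight at 37 °C. OD read at 570 nm. Triplicate wells per concentration, at least three independent runs.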

[3] = tested on: MCF7; experiment: Antitumor activity against human MCF7 cells assessed as inhibition of cell proliferation after 48 hrs by MTT assay; type: functional, cell-based; details: MCF7, 48 h; method in brief: as §1
[4] = molecular target: T1, Prostaglandin G/H synthase 2 (Mus musculus, UniProt Q05769); experiment: Inhibition of COX-2 in mouse RAW264.7 cells assessed as decrease in LPS-induced PGE2 production; type: cell-based
T1 sequence (Q05769 whole entry): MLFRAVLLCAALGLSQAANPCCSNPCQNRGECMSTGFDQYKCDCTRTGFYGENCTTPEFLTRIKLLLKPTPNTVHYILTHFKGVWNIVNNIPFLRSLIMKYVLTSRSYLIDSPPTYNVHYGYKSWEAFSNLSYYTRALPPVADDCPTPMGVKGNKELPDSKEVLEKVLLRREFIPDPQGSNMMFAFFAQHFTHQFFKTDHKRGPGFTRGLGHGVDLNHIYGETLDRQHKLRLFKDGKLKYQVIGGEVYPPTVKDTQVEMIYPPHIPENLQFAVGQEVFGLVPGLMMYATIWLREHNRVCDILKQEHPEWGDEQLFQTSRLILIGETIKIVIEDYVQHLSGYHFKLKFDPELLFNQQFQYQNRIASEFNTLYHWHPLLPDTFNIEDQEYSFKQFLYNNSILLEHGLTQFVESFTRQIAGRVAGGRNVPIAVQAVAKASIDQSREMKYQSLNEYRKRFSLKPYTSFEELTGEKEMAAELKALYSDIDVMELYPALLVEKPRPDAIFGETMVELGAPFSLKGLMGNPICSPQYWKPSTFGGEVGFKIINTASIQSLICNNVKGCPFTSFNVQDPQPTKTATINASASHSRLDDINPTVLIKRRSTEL

[5] = molecular target: T2, Prostaglandin G/H synthase 2 (Homo sapiens, UniProt P35354); experiment: Inhibition of COX-2 (unknown origin) by chemiluminescence assay
T2 sequence (P35354 whole entry): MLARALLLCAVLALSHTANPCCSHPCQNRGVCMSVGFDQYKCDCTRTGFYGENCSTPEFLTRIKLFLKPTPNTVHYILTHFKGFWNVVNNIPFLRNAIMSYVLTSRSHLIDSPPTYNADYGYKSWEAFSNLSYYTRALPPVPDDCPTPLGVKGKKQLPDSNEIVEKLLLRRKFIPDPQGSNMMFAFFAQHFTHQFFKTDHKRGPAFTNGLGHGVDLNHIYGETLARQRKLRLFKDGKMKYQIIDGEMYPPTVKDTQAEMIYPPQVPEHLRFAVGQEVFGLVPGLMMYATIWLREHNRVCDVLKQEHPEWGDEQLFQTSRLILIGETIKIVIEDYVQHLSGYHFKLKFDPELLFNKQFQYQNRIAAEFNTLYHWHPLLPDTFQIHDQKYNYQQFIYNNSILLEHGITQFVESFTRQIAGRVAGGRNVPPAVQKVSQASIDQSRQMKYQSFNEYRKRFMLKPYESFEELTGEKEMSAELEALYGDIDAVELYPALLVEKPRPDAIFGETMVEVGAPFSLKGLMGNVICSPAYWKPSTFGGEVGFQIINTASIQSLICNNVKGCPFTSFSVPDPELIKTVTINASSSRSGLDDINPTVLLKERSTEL

[6] = tested on: A549; experiment: Antitumor activity against human A549 cells assessed as inhibition of cell proliferation after 48 hrs by MTT assay; type: functional, cell-based; details: A549, 48 h; method in brief: as §1
[7] = tested on: RAW264.7; experiment: Inhibition of LPS-induced COX-2 expression in mouse RAW264.7 cells at >0.5 uM treated for 15 mins before LPS challenge measured after 18 hrs by Western blot analysis; type: functional, cell-based
Method in brief: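 RAW 264.7 cells (5×10^5) incubated 24 h in 12-well plates. Compound pretreatment at 0.5, 1.0 or 1.5 µM for 15 min, then LPS 1 µg/mL for 18 h. Cells lysed in lysis buffer. COX-2 protein detected by Western immunoblot.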

Prostaglandin G/H synthase 1, sequence (P23219 whole entry): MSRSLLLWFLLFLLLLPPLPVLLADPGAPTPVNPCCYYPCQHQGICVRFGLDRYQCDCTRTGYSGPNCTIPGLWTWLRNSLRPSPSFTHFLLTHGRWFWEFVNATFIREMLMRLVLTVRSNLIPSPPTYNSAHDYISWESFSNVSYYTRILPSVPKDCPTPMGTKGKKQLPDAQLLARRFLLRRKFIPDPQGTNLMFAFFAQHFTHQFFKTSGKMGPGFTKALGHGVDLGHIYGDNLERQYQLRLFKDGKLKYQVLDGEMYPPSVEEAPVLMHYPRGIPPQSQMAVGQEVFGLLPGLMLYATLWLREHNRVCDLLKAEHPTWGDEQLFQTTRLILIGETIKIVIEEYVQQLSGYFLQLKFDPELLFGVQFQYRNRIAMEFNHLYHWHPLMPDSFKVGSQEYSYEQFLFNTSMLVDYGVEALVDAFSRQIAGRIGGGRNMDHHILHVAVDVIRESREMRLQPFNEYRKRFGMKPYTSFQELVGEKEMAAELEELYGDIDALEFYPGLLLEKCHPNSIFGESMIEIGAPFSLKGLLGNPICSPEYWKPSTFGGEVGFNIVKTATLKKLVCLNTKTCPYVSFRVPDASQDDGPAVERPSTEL

## CCCCNC(=O)/C=C/c1c(/C=C/c2ccc(OC)cc2)cc(OC)cc1OC
[1]
  IC50: > 50 µM
[2]
  IC50: 2.08 µM
[3]
  IC50: 1.33 µM
[4]
  IC50: 0.28 µM
[5]
  IC50: 1.02 µM
[6]
  IC50: 1.88 µM
[7]
  inhibition: Active

## CCCNC(=O)/C=C/c1c(/C=C/c2ccc(OC)cc2)cc(OC)cc1OC
[1]
  IC50: > 50 µM
[2]
  IC50: 9.08 µM
[3]
  IC50: 5.61 µM
[4]
  IC50: 2.08 µM
[5]
  IC50: 6.75 µM
[6]
  IC50: 5.17 µM

## COc1ccc(/C=C/c2cc(OC)cc(OC)c2/C=C/C(=O)NCc2ccco2)cc1
[1]
  IC50: 29.1 µM
[2]
  IC50: 10.1 µM
[3]
  IC50: 5.42 µM
[4]
  IC50: 3.15 µM
[5]
  IC50: 9.67 µM
[6]
  IC50: 6.42 µM

## COc1ccc(/C=C/c2cc(OC)cc(OC)c2/C=C/C(=O)N(C)C)cc1
[1]
  IC50: > 50 µM
[2]
  IC50: 5.78 µM
[3]
  IC50: 6.86 µM
[4]
  IC50: 4.36 µM
[5]
  IC50: 13 µM
[6]
  IC50: 6 µM

## CCCCCCNC(=O)/C=C/c1c(/C=C/c2ccc(OC)cc2)cc(OC)cc1OC
[1]
  IC50: 34.7 µM
[2]
  IC50: 7.18 µM
[3]
  IC50: 5.53 µM
[4]
  IC50: 5.01 µM
[5]
  IC50: 8.99 µM
[6]
  IC50: 6.23 µM
